We go through 1 molecule from ChEMBL document CHEMBL4610092, “Cytotoxic Nitrogenated Azaphilones from the Deep-Sea-Derived Fungus Chaetomium globosum MP4-S01-7” (J Nat Prod, 2020).

The test system of assay [1] is AGS. The assay is described as follows: Cytotoxicity against human AGS cells assessed as reduction in cell viability measured after 72 hrs by CCK8 assay. In kind it is functional, cell-based. Summed up: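 MGC803 or AGS cells (RPMI 1640, 10% FBS, 5% CO₂, 37 °C) plated at 3 × 10³ per well overnight, then exposed to 0.1–10 μM for 72 h. Viability was read by CCK8 absorbance at 450 nm, and IC₅₀ was calculated from the concentration series.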

The subject of assay [2] is MGC-803. Put plainly: Cell cycle arrest in human MGC803 cells assessed as accumulation at G1-phase at 0.5 uM measured after 24 hrs by propidium iodide staining based flow cytometry (reference value: 45%). In kind it is functional.
The subject of assay [3] is MGC-803. The assay is described as follows: Cell cycle arrest in human MGC803 cells assessed as accumulation at S-phase at 1 uM measured after 24 hrs by propidium iodide staining based flow cytometry (reference value: 33%). The format is functional.
Assay [4] has as its system MGC-803. Put plainly: Cell cycle arrest in human MGC803 cells assessed as accumulation at G2/M-phase at 1 uM measured after 24 hrs by propidium iodide staining based flow cytometry (reference value: 22%). The format is functional.
Assay [5] relates to MGC-803. Put plainly: Induction of apoptosis in human MGC803 cells measured after 48 hrs FITC-A/PE-A staining based flow cytometry. The format is functional, cell-based.
In assay [6] the test system is MGC-803. Put plainly: Induction of apoptosis in human MGC803 cells assessed as viable cells at 0.2 uM measured after 48 hrs FITC-A/PE-A staining based flow cytometry (reference value: 94.89 to 96.41%). In kind it is functional. To be noted: MGC-803, 48 h, read-out: Activity.
The test system of assay [7] is MGC-803. The assay is described as follows: Induction of apoptosis in human MGC803 cells assessed as late apoptotic cells at 0.2 uM measured after 48 hrs FITC-A/PE-A staining based flow cytometry (reference value: 0.9 to 2.18%). In kind it is functional.
The test system of assay [8] is MGC-803. Put plainly: Induction of apoptosis in human MGC803 cells assessed as early apoptotic cells at 0.5 uM measured after 48 hrs FITC-A/PE-A staining based flow cytometry (reference value: 0.59 to 3.54%). The format is functional.
The subject of assay [9] is MGC-803. Put plainly: Induction of apoptosis in human MGC803 cells assessed as necrotic cells at 0.5 uM measured after 48 hrs FITC-A/PE-A staining based flow cytometry (reference value: 0.9 to 2.18%). The format is functional.
The subject of assay [10] is MGC-803. Put plainly: Induction of apoptosis in human MGC803 cells assessed as viable cells at 1 uM measured after 48 hrs FITC-A/PE-A staining based flow cytometry (reference value: 94.89 to 96.41%). In kind it is functional. The following applies: MGC-803, 48 h, read-out: Activity.
In assay [11] the test system is AGS. The assay is described as follows: Induction of apoptosis in human AGS cells assessed as viable cells at 0.5 uM measured after 48 hrs FITC-A/PE-A staining based flow cytometry (reference value: 92.05 to 93.85%). The format is functional. The following applies: read-out: Activity.
Assay [12] has as its system AGS. The assay is described as follows: Induction of apoptosis in human AGS cells assessed as viable cells at 1 uM measured after 48 hrs FITC-A/PE-A staining based flow cytometry (reference value: 92.05 to 93.85%). In kind it is functional. To be noted: read-out: Activity.
The subject of assay [13] is AGS. The assay is described as follows: Induction of apoptosis in human AGS cells assessed as early apoptotic cells at 1 uM measured after 48 hrs FITC-A/PE-A staining based flow cytometry (reference value: 1.77 to 2.91%). The format is functional.
In assay [14] the test system is MGC-803. The assay is described as follows: Induction of apoptosis in human MGC803 cells assessed as early apoptotic cells at 5 uM measured after 48 hrs FITC-A/PE-A staining based flow cytometry (reference value: 0.59 to 3.54%). The format is functional.

In the case of `CC[C@H](C)/C=C/C1=CC2=C(Cl)C(=O)[C@@]3(C)OC(=O)C(C(=O)[C@@H](C)[C@@H](C)O)=C3C2=CN1C/C=C(\C)CCC=C(C)C`, in the assay with AGS [1], the IC50 was found to be 620 nM. For the same molecule, the Activity in the assay with MGC-803 [2] is 48%; with MGC-803 [3], 32%; in the assay with MGC-803 [4], 9.4%; with MGC-803 [5], “Dose-dependent effect”; with MGC-803 [7] it was 2.23%; with MGC-803 [8], 2.65%. The Activity with MGC-803 [9] came out at 3.23%; in the assay on AGS [13] it was 16.5%; in the assay on MGC-803 [14], 6.2%. Further, the viability at 0.2 µM with MGC-803 [6] turned out to be 90.7%. For the same molecule, the viability at 1 µM in the assay with MGC-803 [10] worked out at 71.7%; in the assay on AGS [12], 45%. In the assay with AGS [11], the viability at 0.5 µM turned out to be 88.2%.
